Results reported in ChEMBL document CHEMBL1123797, “Antianaphylactic benzophenones and related compounds” (1987).

What was measured:
Cavia porcellus [1] = assay: Mean collapse time after pretreatment with compound divided by mean collapse time of untreated control animals at 50 mg/kg po dose; assay type: functional
Outline: (§1)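 Modified Herxheimer test in conscious sensitized guinea pigs, 4-5 per group. Compound was given orally at 25, 50 or 100 mg/kg 2 or 4 h before antigen challenge. Some groups also received mepyramine 0.5 mg/kg sc 0.5 h before challenge. D = mean collapse time of treated/untreated controls; M+D = mean collapse time of compound+mepyramine/mepyramine-dosed controls.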

Cavia porcellus [2] = organism: Cavia porcellus; assay: Compound was tested for the inhibition of histamine release from sensitized guinea pig chopped lung upon antigen challenge at 10 ug/mL; assay type: functional
Outline: (§2)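 Guinea pigs sensitized to ovalbumin; lungs taken 3 weeks later, perfused with Tyrode, chopped into 0.5-mm cubes. 100-mg aliquots in Tyrode were preincubated 5 min at 37 °C, then compound or Tyrode and ovalbumin (5 mg in 0.1 mL) were added. Incubation was 15 min at 37 °C with rocking, and supernatant was bioassayed. Unchallenged control gave spontaneous release. Values are % inhibition, mean of ≥4 samples; Student's t-test.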

Cavia porcellus [3] = organism: Cavia porcellus; assay: Inhibition of slow reacting substance of anaphylaxis (SRS-A) release from sensitized guinea pig chopped lung upon antigen challenge at 10 ug/mL; assay type: functional; outline: as §2
Cavia porcellus [4] = assay: Mean collapse time after pretreatment with compound and mepyramine divided by mean collapse time of mepyramine-dosed control animals at 50 mg/kg po dose; assay type: functional; outline: as §1
Cavia porcellus [5] = assay: Time of dosing of compound before antigen challenge in conscious sensitized guinea pig at 50 mg/kg po dose; assay type: functional; outline: as §1
Cavia porcellus [6] = assay: Mean collapse time after pretreatment with compound and mepyramine divided by mean collapse time of mepyramine-dosed control animals at 100 mg/kg po dose; assay type: functional; outline: as §1
Cavia porcellus [7] = assay: Mean collapse time after pretreatment with compound divided by mean collapse time of untreated control animals at 100 mg/kg po dose; assay type: functional; outline: as §1
Cavia porcellus [8] = assay: Time of dosing of compound before antigen challenge in conscious sensitized guinea pig at 100 mg/kg po dose; assay type: functional; outline: as §1
Cavia porcellus [9] = organism: Cavia porcellus; assay: Inhibition of slow reacting substance of anaphylaxis (SRS-A) release from sensitized guinea pig chopped lung upon antigen challenge.; assay type: functional; outline: as §2
Homo sapiens [10] = organism: Homo sapiens; assay: Inhibition of Histamine mediator release form passively sensitized human lung upon antigen challenge at 10(ug/mL) dose:; assay type: functional
Outline: (§3)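 Healthy human lung from carcinoma surgery was chopped into 0.5-mm cubes and passively sensitized 18 h at 18 °C with atopic serum from cocksfoot-pollen-allergic patients. Tissue was preincubated 5 min with compound, challenged with pollen extract (0.1 mL, 1000 noon units) and incubated as for guinea pig lung. Supernatant was bioassayed on guinea pig ileum, with mepyramine-treated (0.4 μg/mL) ileum for SRS-A. Values are % inhibition of mediator release.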

Homo sapiens [11] = organism: Homo sapiens; assay: Inhibition of Slow reacting substance of anaphylaxis (SRS-A) mediator release form passively sensitized human lung upon antigen challenge at 10(ug/mL) dose:; assay type: functional; outline: as §3
Cavia porcellus [12] = assay: Effect on bronchospasm in conscious sensitized guinea pig upon antigen challenge (herxheimer) at 25 mg/kg po dose; assay type: functional, Bronchiole; outline: as §1
Cavia porcellus [13] = organism: Cavia porcellus; assay: Inhibition of histamine release from sensitized guinea pig chopped lung upon antigen challenge at 10 ug/mL.; assay type: functional; outline: as §2
Cavia porcellus [14] = assay: Mean collapse time after pretreatment with compound and mepyramine divided by mean collapse time of mepyramine-dosed control animals at 25 mg/kg po dose; assay type: functional; outline: as §1
Cavia porcellus [15] = assay: Mean collapse time after pretreatment with compound divided by mean collapse time of untreated control animals at 25 mg/kg po dose; assay type: functional; outline: as §1
Homo sapiens [16] = organism: Homo sapiens; assay: Inhibition of Histamine mediator release form passively sensitized human lung upon antigen challenge at 10 ug/mL dose; assay type: functional; outline: as §3
Homo sapiens [17] = organism: Homo sapiens; assay: Inhibition of Histamine mediator release form passively sensitized human lung upon antigen challenge at 1 ug/mL dose; assay type: functional; outline: as §3
Homo sapiens [18] = organism: Homo sapiens; assay: Inhibition of Slow reacting substance of anaphylaxis (SRS-A) mediator release form passively sensitized human lung upon antigen challenge at 10 ug/mL dose; assay type: functional; outline: as §3
Homo sapiens [19] = organism: Homo sapiens; assay: Inhibition of Slow reacting substance of anaphylaxis (SRS-A) mediator release form passively sensitized human lung upon antigen challenge at 1 ug/mL dose; assay type: functional; outline: as §3
Cavia porcellus [20] = assay: Time of dosing of compound before antigen challenge in conscious sensitized guinea pig at 25 mg/kg po dose; assay type: functional; outline: as §1
Cavia porcellus [21] = assay: Mean collapse time after pretreatment with compound and mepyramine divided by mean collapse time of mepyramine-dosed control animals at 2 mg/kg po dose; assay type: functional
Cavia porcellus [22] = assay: Mean collapse time after pretreatment with compound divided by mean collapse time of untreated control animals at 2 mg/kg po dose; assay type: functional
Cavia porcellus [23] = assay: Time of dosing of compound before antigen challenge in conscious sensitized guinea pig at 2 mg/kg po dose; assay type: functional

## CCc1ccc(O)c(C(=O)c2ccsc2)c1
Cavia porcellus [1]
  Activity: 0.8
Cavia porcellus [2]
  Inhibition: 37%
Cavia porcellus [3]
  Inhibition: 26%
Cavia porcellus [4]
  Activity: 2.3
Cavia porcellus [5]; dose 50 mg/kg
  Time: 2 h

## CCc1ccc(C(=O)c2ccc(F)cc2)c(O)c1
Cavia porcellus [1]
  Activity: 1.3
Cavia porcellus [3]
  Inhibition: 5%
Cavia porcellus [6]
  Activity: 2.3
Cavia porcellus [4]
  Activity: 2.8
Cavia porcellus [7]
  Activity: 1.2
Cavia porcellus [8]
  Time: 2 h

## CCc1ccc(O)c(S(=O)(=O)c2ccc(Cl)cc2)c1
Cavia porcellus [9]
  Inhibition: 19%

## C=C(c1ccc(C)cc1)c1cc(CC)ccc1O
Cavia porcellus [1]
  Activity: 1
Cavia porcellus [3]
  Inhibition: 0%
Cavia porcellus [4]
  Activity: 3.5
Homo sapiens [10]
  Inhibition: 0%
Homo sapiens [11]
  Inhibition: 84%

## CCc1ccc(O)c(C(=O)c2ccc(Cl)cc2)c1
Cavia porcellus [12]
  Time of dosing before antigen challenge.: 4 h
Cavia porcellus [13]
  Inhibition: 3%
Cavia porcellus [3]
  Inhibition: 51%
Cavia porcellus [6]
  Activity: 1.8
Cavia porcellus [14]
  Activity: 2.7
Cavia porcellus [7]
  Activity: 1.4
Cavia porcellus [15]
  Activity: 0.8
Cavia porcellus [8]
  Time: 2 h
Homo sapiens [16]
  Inhibition: 0%
Homo sapiens [17]
  Inhibition: 0%
Homo sapiens [18]
  Inhibition: 100%
Homo sapiens [19]
  Inhibition: 74%

## CCc1ccc(O)c([S+]([O-])c2ccc(Cl)cc2)c1 (centres undefined)
Cavia porcellus [1]
  Activity: 1
Cavia porcellus [13]
  Inhibition: 26%
Cavia porcellus [3]
  Inhibition: 48%
Cavia porcellus [14]
  Activity: 1.7
Cavia porcellus [4]
  Activity: 1.7
Cavia porcellus [15]
  Activity: 1.3
Cavia porcellus [20]
  Time: 4 h
Cavia porcellus [5]; dose 50 mg/kg
  Time: 2 h
Homo sapiens [16]
  Inhibition: 31%
Homo sapiens [17]
  Inhibition: 0%
Homo sapiens [18]
  Inhibition: 99%
Homo sapiens [19]
  Inhibition: 69%

## CCc1ccc(O)c(S(=O)(=O)c2ccccc2)c1
Cavia porcellus [9]
  Inhibition: 0%

## CCc1ccc(O)c(C(=O)c2cccs2)c1
Cavia porcellus [1]
  Activity: 0.7
Cavia porcellus [13]
  Inhibition: 0%
Cavia porcellus [3]
  Inhibition: 59%
Cavia porcellus [4]
  Activity: 1.6
Cavia porcellus [5]; dose 50 mg/kg
  Time: 2 h
Homo sapiens [16]
  Inhibition: 0%
Homo sapiens [17]
  Inhibition: 0%
Homo sapiens [18]
  Inhibition: 67%
Homo sapiens [19]
  Inhibition: 55%

## CCc1ccc(OC)c(C(O)c2ccc(Cl)cc2)c1 (centres undefined)
Cavia porcellus [3]
  Inhibition: 14%
Cavia porcellus [14]
  Activity: 2.7
Cavia porcellus [15]
  Activity: 0.8
Cavia porcellus [5]; dose 25 mg/kg, in the assay text read “at 25 mg/kg po dose” for “at 50 mg/kg po dose”
  Time: 2 h

## CN1CCC(=C2c3ccccc3CC(=O)c3sccc32)CC1 [KETOTIFEN]
Cavia porcellus [13]
  Inhibition: 37%
Cavia porcellus [3]
  Inhibition: 38%
Cavia porcellus [21]
  Activity: 3.1
Cavia porcellus [22]
  Activity: 4.2
Homo sapiens [16]
  Inhibition: 23%
Homo sapiens [17]
  Inhibition: 0%
Homo sapiens [18]
  Inhibition: 100%
Homo sapiens [19]
  Inhibition: 51%
Cavia porcellus [23]
  Time: 2 h
